From PubChem BioAssay
SUMO1 PPI mod = modulators of human SUMO1-mediated protein-protein interactions | SUMO1 binding to a labelled peptide, TR-FRET, 1 h | inhibition, % at 20 µM | hit rate 0.33% among 360,000; in the data active = inhibition above about 37%
Target sequence (P63165 whole entry, looked up): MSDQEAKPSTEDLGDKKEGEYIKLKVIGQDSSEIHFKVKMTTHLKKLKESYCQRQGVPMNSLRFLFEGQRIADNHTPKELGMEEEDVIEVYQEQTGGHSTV
STEP inh = STEP (human) phosphatase inhibition | P54829 | recombinant STEP, OMFP fluorogenic substrate, fluorescence | inhibition, % at 20 µM | hit rate 0.25% among 360,000 | AID 588621;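 active = inhibition at 20 µM, scaled per plate between control wells, above about 37%, limit read from the data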;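 also: 0% = DMSO with enzyme and substrate and 100% = substrate only without enzyme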
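Measure: Control-normalized % inhibition with plate pattern correction | Test system: STEP phosphatase, cell-free reaction | Medium: pH 6.0 Bis-Tris with DTT and Tween 20 | Technique: Fluorescence, 480/540 nm | Times: Reaction 20 min, ambient temperature | Doses: Single compound dose of 20 µM, 1% DMSO final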
LMPTP block = blocks human LMPTP phosphatase; P24666; recombinant LMPTP-A, OMFP fluorogenic substrate, fluorescence intensity; inhibition, % at 20 µM; hit rate 0.22% among 360,000;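 active = compounds that cut the enzyme signal by at least half of the control window in the single-dose screen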;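 also: plate controls were DMSO wells with enzyme plus substrate for no effect and substrate without enzyme for full effect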
Target sequence (P24666 whole entry, looked up): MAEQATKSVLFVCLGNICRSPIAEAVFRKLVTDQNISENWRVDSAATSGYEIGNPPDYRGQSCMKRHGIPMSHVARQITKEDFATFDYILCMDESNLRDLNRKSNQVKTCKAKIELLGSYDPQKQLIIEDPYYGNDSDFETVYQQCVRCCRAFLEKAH
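Test system – LMPTP-A phosphatase enzyme · Quantity – 0.625 nM LMPTP-A final · Reagent – OMFP substrate, 400 µM final · Dosing – one test concentration per compound, 20 µM, with 3% DMSO overall · Timing – 50 min enzyme reaction at room temperature, protected from light · Detection – fluorescence intensity · Controls – substrate-only low control, DMSO enzyme-plus-substrate high control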
NadD inh = NadD (S. aureus) enzyme inhibition; hit rate 0.78% among 360,000; inhibition, % at 20 µM; purified NadD enzyme, colorimetric absorbance read-out; in the data active = inhibition above about 26%
DNMT1 block = inhibitors of human DNMT1; inhibition (reported as % activation of signal), % at 10 µM; hit rate 0.83% among 360,000; P26358; DNMT1 molecular beacon, Hinp1I cleavage, fluorescence; in the data active = inhibition above about 50%
Scp-1 inhibitor = Scp-1 (human) phosphatase inhibition | AID 493091 | inhibition, % at 20 µM | Q9GZU7 | hit rate 0.88% among 340,000 | Recombinant Scp1, phosphopeptide, malachite green phosphate absorbance;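 active = inhibition above about 50% at 20 µM, limit read from the data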;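 also: plate controls were DMSO wells with enzyme for no effect and wells lacking enzyme for full effect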
Target sequence (Q9GZU7 76-261 limits assumed): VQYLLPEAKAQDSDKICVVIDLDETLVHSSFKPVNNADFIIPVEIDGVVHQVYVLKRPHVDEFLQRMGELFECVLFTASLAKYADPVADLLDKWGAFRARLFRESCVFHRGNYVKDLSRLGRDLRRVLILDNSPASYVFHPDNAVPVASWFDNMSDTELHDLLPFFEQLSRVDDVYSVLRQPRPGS
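Test system: SCP-1 phosphatase catalytic domain, residues 76-261 | Compound dosing: One concentration, 20 µM, with 1.0% DMSO | Schedule: 45 min room-temperature reaction, 5 min colour, 30 min stabiliser | Detection: Absorbance at 630 nm | Read-out basis: % inhibition of SCP-1 phosphate liberation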
STEP inh conf = confirmation of human STEP phosphatase inhibitors; AID 623866; recombinant STEP, OMFP fluorogenic substrate, fluorescence; shares compounds with STEP inh; hit rate 32% among 520; inhibition, % at 20 µM; call rule not given here;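 also: 0% = enzyme with substrate plus DMSO and 100% = substrate without enzyme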
* marks the source's active call; other numbers are inactive results; / = no result shown. Rows were chosen to be rich in hits. Some 2.4% of all compounds tested hit in one or more screens of this group.

SMILES | SUMO1 PPI mod | STEP inh | LMPTP block | NadD inh | DNMT1 block | Scp-1 inhibitor | STEP inh conf
CCOc1ccc(C(=O)CCC(=O)N2CCN(S(=O)(=O)c3cccc(F)c3)CC2)cc1 | 1 | -1 | 0 | 1 | -6 | -4 | /
COc1cccc(N(C(=O)CNC(=O)c2ccco2)C(C(=O)NC2CCCC2)c2ccncc2)c1 (stereo unspecified) | 1 | -1 | -1 | 4 | -7 | -2 | /
CCN1CCN(c2nc(C)nc3c2sc(=S)n3C)CC1 | 1 | 93* | 3 | 0 | -1 | -4 | -10
Cc1ccc(S(=O)(=O)N2CCCCC2)cc1NC(=O)c1ccc(=O)[nH]c1 | 12 | 54* | 54* | 1 | 10 | / | 66*
CCOc1ccc(C(=S)N2CCN(C)CC2)cc1 | 0 | 81* | -1 | -1 | -2 | -7 | 48*
Cc1nc2cc(-c3ccc(F)cc3)[nH]n2c(=O)c1C | 5 | 0 | 1 | 2 | 0 | -1 | /
CC(=O)Nc1ccc(/C=C2\Sc3ccccc3C2=O)cc1 | 19 | 43* | 4 | -3 | 33 | 0 | -1
O=C1/C(=C\c2cccc(O)c2O)SC(=S)N1Cc1ccccc1 | -11 | 18 | 4 | 3 | -22 | -20 | /
COc1ccc(CN2C(=O)C(Cc3ccccc3)Nc3ncnc(N4CCN(c5ccccc5)CC4)c32)cc1 (stereo unspecified) | -1 | 2 | -2 | 25 | -5 | 4 | /
CC1(C(=O)NCc2cccnc2)CCN1C(=O)Cc1cccs1 (stereo unspecified) | 5 | 3 | -1 | 1 | -2 | / | /
O=C(O)c1ccc(NC(=O)c2ccccc2NC(=O)c2cccc(F)c2)cc1 | 2 | 68* | -2 | -6 | -3 | -8 | 13
N#CCN1CCC/C1=C\[N+](=O)[O-] | -4 | 0 | -1 | 4 | 5 | 0 | /
Clc1ccc(Cl)c(-c2nc(-c3ccncc3)no2)c1 | 33 | 44* | 44 | -1 | 23 | 2 | 12*
N#Cc1ccc(-c2csc(NC(=O)c3ccc(S(=O)(=O)N4CCc5ccccc5C4)cc3)n2)cc1 | 2 | -3 | 0 | 1 | 24 | -4 | /
COc1ccccc1NC(=O)CCS(=O)(=O)c1ccc2c(c1)NC(=O)C(C)S2 (stereo unspecified) | 0 | 62* | -1 | -2 | 1 | -9 | 1
CCOC(=O)/C(=C\Nc1ccccc1C(F)(F)F)Sc1ncc(C(F)(F)F)cc1Cl | 4 | 8 | 1 | -4 | 8 | -8 | /
O=C(Nc1ccc(OC(F)(F)F)cc1)C1CCCN(S(=O)(=O)c2cccnc2)C1 (stereo unspecified) | 1 | 39* | 1 | 1 | -1 | -3 | 3
Cc1ccc(C(=O)N/N=C\c2ccc(-c3ccc([N+](=O)[O-])cc3)o2)cn1 | 24 | 60* | 33 | 2 | 0 | 1 | 0
CC1=CC=CC2=NC(=O)CC(C)(C(=O)N(CC(=O)NC(C)C)C3CCCC3)N12 (stereo unspecified) | 1 | 1 | -3 | 2 | -2 | 0 | /
COCCNC(=O)/C(C#N)=C/c1ccc(C(=O)O)cc1 | 3 | 1 | -1 | -2 | 3 | -6 | /
CCN1CCN(C(=S)c2ccc(OC)cc2)CC1 | 2 | 73* | -1 | -3 | 2 | 1 | 31
Cc1cccc(C)c1NC(=O)c1sc(N)nc1-c1ccccc1 | 1 | -3 | 0 | 3 | 0 | -1 | /
O=C(Oc1ccc(-c2nnco2)cc1)c1ccc(Br)o1 | -2 | 0 | -2 | -2 | 1 | 1 | /
Cc1ccccc1-n1nc(CSc2nc3ccccc3[nH]2)c(-c2ccccc2)c1N | 5 | 58* | 1 | 4 | -6 | -1 | 7
CC(=O)c1sc(NC(=O)c2ccc(F)c(F)c2)nc1C | -10 | 58* | 42 | 14 | 1 | 44 | 16
SMILES | SUMO1 PPI mod | STEP inh | LMPTP block | NadD inh | DNMT1 block | Scp-1 inhibitor | STEP inh conf
CCN1CCN(C(=S)c2ccc(Cl)cc2)CC1 | -1 | 95* | 0 | 2 | 1 | -5 | 63*
N=C1/C(=C\c2coc3ccccc3c2=O)C(=O)N=C2SC(c3ccncc3)=NN12 | 23 | -24 | 3 | 17 | 35 | 47 | /
CN1CCN(c2ccc(C(CC(N)=O)NC(=O)Cc3ccc(Br)cc3)cc2[N+](=O)[O-])CC1 (stereo unspecified) | 8 | 1 | -1 | -2 | 1 | -1 | /
COc1ccc(-c2csc(NC(C)c3nc4cc(C(F)(F)F)ccc4n3CCOCCO)n2)cc1 (stereo unspecified) | 1 | 44* | 3 | 5 | -19 | -1 | 15
COc1cccc(-c2csc(N3CCN(CC(=O)NNC(=O)c4ccco4)CC3)n2)c1 | -1 | 1 | 0 | 2 | -14 | -19 | /
O=C(Cc1cc(=O)[nH][nH]1)N/N=C/c1c(Cl)cccc1Cl | 0 | -2 | 0 | 5 | -4 | 2 | /
